Measured values from ChEMBL document CHEMBL1130394 (J Med Chem, 1997).

How the values were obtained:
[1] = system: KB; experiment: Inhibitory concentration that reduced the viability of KB cell population by 50%.; assay type: functional, cell-based; conditions: Homo sapiens
Outline: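 KB cells in Eagle's MEM with 10% calf serum, 37 °C, humidified 5% CO2, seeded at 3 × 10³ cells/mL and cultured 24 h. Compounds added in triplicate at several concentrations, with compound-free control wells, for 3 days. Value is the concentration reducing cell count by 50%.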

[2] = system: HT-29; experiment: Inhibitory concentration that reduced the viability of HT 29 cell population by 50%.; assay type: functional, cell-based; conditions: Homo sapiens
[3] = system: SK-OV-3; experiment: Inhibitory concentration the viability of SKOV 3 cell population by 50%.; assay type: functional, cell-based; conditions: Homo sapiens
[4] = system: SK-VLB; experiment: Inhibitory concentration that reduced the viability of SKVLB cell population by 50%.; assay type: functional, cell-based; conditions: Homo sapiens
[5] = molecular target: T1, DNA topoisomerase 1 (Homo sapiens, UniProt P11387); experiment: Inhibit supercoil relaxation property of topoisomerase I.
T1 sequence (P11387 whole entry): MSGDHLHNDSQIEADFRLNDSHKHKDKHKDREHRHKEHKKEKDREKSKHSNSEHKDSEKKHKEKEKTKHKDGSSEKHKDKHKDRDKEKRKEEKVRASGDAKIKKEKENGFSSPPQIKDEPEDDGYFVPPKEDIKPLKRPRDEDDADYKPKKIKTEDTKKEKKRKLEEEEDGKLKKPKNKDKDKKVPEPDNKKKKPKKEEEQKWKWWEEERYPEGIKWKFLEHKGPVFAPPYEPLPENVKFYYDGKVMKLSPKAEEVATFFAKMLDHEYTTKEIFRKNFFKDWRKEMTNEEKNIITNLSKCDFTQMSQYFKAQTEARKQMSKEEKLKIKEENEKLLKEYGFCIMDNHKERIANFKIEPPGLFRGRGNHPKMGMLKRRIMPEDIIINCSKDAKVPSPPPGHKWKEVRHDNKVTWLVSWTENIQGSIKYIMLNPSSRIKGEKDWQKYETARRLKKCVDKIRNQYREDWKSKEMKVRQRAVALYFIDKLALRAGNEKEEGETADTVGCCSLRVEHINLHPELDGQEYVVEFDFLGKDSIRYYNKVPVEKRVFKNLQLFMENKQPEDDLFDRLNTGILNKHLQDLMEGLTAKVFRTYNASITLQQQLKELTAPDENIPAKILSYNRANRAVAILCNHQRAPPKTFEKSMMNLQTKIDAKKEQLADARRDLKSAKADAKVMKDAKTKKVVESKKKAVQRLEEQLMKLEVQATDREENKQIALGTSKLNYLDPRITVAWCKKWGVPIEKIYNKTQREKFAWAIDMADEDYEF
Outline: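 Supercoiled pBR322 DNA (0.25 μg) incubated with topoisomerase I (0.5 unit) and ligand, 30 min at 37 °C. Then a further 30 min at 37 °C in SDS-containing loading buffer, agarose gel run overnight, and ethidium bromide staining. Supercoiled DNA remaining was quantified by laser densitometry of the photographic negative.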

Structure (SMILES) | IC50 [1] [µM] | IC50 [2] [µM] | IC50 [3] [µM] | IC50 [4] [µM] | IC50 [5] [µM]
CCC1(O)C(=O)OCc2c1cc1n(c2=O)Cc2cc3cc(OCCN)ccc3nc2-1 (centres undefined) | 0.175 |  |  |  | 
CCCC(=O)Nc1cn(COC)c(C(=O)NCCOc2ccc3nc4c(cc3c2)Cn2c-4cc3c(c2=O)COC(=O)C3(O)CC)n1 (centres undefined) | 1 | 6.9 | 1.3 | > 10 | 2.38
CCCC(=O)Nc1cc(C(=O)NCCOc2ccc3nc4c(cc3c2)Cn2c-4cc3c(c2=O)COC(=O)C3(O)CC)n(COC)c1 (centres undefined) | 15.3 | 8.1 | 5.1 | > 10 | 
CCC1(O)C(=O)OCc2c1cc1n(c2=O)Cc2cc3cc(OCC(=O)O)ccc3nc2-1 (centres undefined) | 0.25 | 2.8 | 1.2 | 2.1 | 1.12
CCC1(O)C(=O)OCc2c1cc1n(c2=O)Cc2cc3cc(OCCNC(=O)c4cc(NC(=O)CCCN(C)C)cn4COC)ccc3nc2-1 (centres undefined) | 5.68 | 3.4 | 1.5 | 3.5 | 2.6
CCCC(=O)Nc1ccc(C(=O)Nc2cc(C(=O)Nc3cc(C(=O)NCCOc4ccc5nc6c(cc5c4)Cn4c-6cc5c(c4=O)COC(=O)C5(O)CC)n(COC)c3)n(COC)c2)n1COC (racemic) | 5.09 | 7.1 | 3.6 | > 10 | 
CCC1(O)C(=O)OCc2c1cc1n(c2=O)Cc2cc3cc(OCCNC(=O)c4cc(NC(=O)c5cc(NC(=O)c6ccc(NC(=O)CCCN(C)C)n6COC)cn5COC)cn4COC)ccc3nc2-1 (racemic) | 1 | > 10 | 9.7 | > 10 | 1.97
CCCC(=O)Nc1cn(COC)c(C(=O)Nc2cn(COC)c(C(=O)NCCOc3ccc4nc5c(cc4c3)Cn3c-5cc4c(c3=O)COC(=O)C4(O)CC)n2)n1 (racemic) | 3.08 | 6 | 3.2 | > 10 | 2.42
CCC1(O)C(=O)OCc2c1cc1n(c2=O)Cc2cc3cc(OCC(=O)ONc4cc(C(=O)Nc5cc(C(=O)Nc6cc(C(=O)NCCCN(C)C)n(COC)c6)n(COC)c5)n(COC)c4)ccc3nc2-1 (racemic) | 5.5 | > 10 | > 10 | > 10 | 11.9
CCC1(O)C(=O)OCc2c1cc1n(c2=O)Cc2cc3cc(OCCNC(=O)c4cc(NC(=O)c5cc(NC(=O)CCCN(C)C)cn5COC)cn4COC)ccc3nc2-1 (racemic) | 6.29 | 6.2 | 4.3 | > 10 | 4.82
CCC1(O)C(=O)OCc2c1cc1n(c2=O)Cc2cc3cc(OCC(=O)ONc4cc(C(=O)Nc5cc(C(=O)NCCCN(C)C)n(COC)c5)n(COC)c4)ccc3nc2-1 (racemic) | 0.663 | > 10 | > 10 | > 10 | 
CCCC(=O)Nc1cc(C(=O)Nc2cc(C(=O)NCCOc3ccc4nc5c(cc4c3)Cn3c-5cc4c(c3=O)COC(=O)C4(O)CC)n(COC)c2)n(COC)c1 (racemic) | 3.25 | > 10 | > 10 | > 10 | 16.6
CCC1(O)C(=O)OCc2c1cc1n(c2=O)Cc2cc3ccccc3nc2-1 (single isomer, unassigned) [CAMPTOTHECIN] | 0.008 | 0.0878 | 0.051 | 0.053 | 
COc1cccc2c1C(=O)c1c(O)c3c(c(O)c1C2=O)C[C@@](O)(C(=O)CO)C[C@@H]3O[C@H]1C[C@H](N)[C@H](O)[C@H](C)O1 [DOXORUBICIN] | 0.015 | 0.28 | 0.0251 | 6.54 | 
Cn1cc(NC(=O)c2cc(NC(=O)CNC(=N)N)cn2C)cc1C(=O)NCCC(=N)N [NETROPSIN] | 47.1 | 44.7 |  | > 10 | 62
Cn1cc(NC(=O)c2cc(NC(=O)c3cc(NC=O)cn3C)cn2C)cc1C(=O)NCCC(=N)N [STALLIMYCIN] | 8.4 | 54.7 |  | > 10 | 2.7
